ChEMBL document CHEMBL3758106, “Antitumor Activity of Americanin A Isolated from the Seeds of Phytolacca americana by Regulating the ATM/ATR Signaling Pathway and the Skp2-p27 Axis in Human Colon Cancer Cells” (J Nat Prod, 2015)
Activity calls are given as the source filed them. No cut-off for these calls is given here.

How the values were obtained:
Mus musculus [1] = test: Downregulation of Ki-67 in human HCT116 cells xenografted in nude mouse at 5 to 10 mg/kg, ip administered 3 times per week measured on day 41 by […]; assay type: functional, organism-based; conditions: HCT-116
Method in brief: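 Formalin-fixed, paraffin-embedded xenograft sections (mice dosed ip three times weekly) probed with antibodies, detected by LSAB/HRP, counterstained with H&E, imaged by inverted phase-contrast microscopy.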

[2] = Antiproliferative activity against p53-expressing human HCT116 cells assessed as cell viability after 72 hrs by SRB assay; assay type: functional, cell-based; conditions: HCT-116, 72 h
Method in brief: (§1)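 p53 wild-type and p53-null HCT116 cells in 96-well plates treated 72 h; SRB assay (TCA fix, SRB stain, Tris pH 10.0 solubilisation, A515); viability vs solvent control, IC50 by nonlinear regression.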

[3] = Antiproliferative activity against p53-null human HCT116 cells assessed as cell viability after 72 hrs by SRB assay; assay type: functional, cell-based; conditions: HCT-116, 72 h; method in brief: as §1
HCT-116 [4] = test: Induction of apoptosis in human HCT116 cells assessed as late apoptotic cells at 15 uM after 48 hrs by annexin V-FITC/propidium iodide staining-based flow cytometric analysis (reference value: 5.2%); assay type: functional
HCT-116 [5] = test: Induction of apoptosis in human HCT116 cells assessed as early apoptotic cells at 7.5 uM after 48 hrs by annexin V-FITC/propidium iodide staining-based flow cytometric analysis (reference value: 1.6%); assay type: functional
[6] = Antitumor activity against human HCT116 cells xenografted in nude mouse assessed as tumor growth inhibition at 10 mg/kg, ip administered 3 times per week measured on day 41; assay type: functional; conditions: HCT-116, ip, 984 h, read-out: TGI
Method in brief: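 Nude mice given 2 × 10^6 HCT116 cells subcutaneously in flank; at ~120 mm3 randomised, six per group; ip dosing in 200 μL, test agent 5 or 10 mg/kg three times weekly, irinotecan 10 mg/kg once weekly; tumour volume measured twice weekly to day 41; body weight tracked for toxicity.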

[7] = Decrease in SCF E3 expression in human HCT116 cells at 7.5 to 30 uM after 24 hrs by western blot analysis; assay type: functional, cell-based; conditions: HCT-116
Method in brief: (§2)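 HCT116 cells exposed 24 h in complete medium; lysed in RIPA buffer (pH 8.0), protein by BCA, equal loads run on 8–13% SDS-PAGE, PVDF transfer, blocked in 5% BSA/TBST, primary antibodies overnight at 4 °C, HRP secondaries 2 h RT, ECL detection; β-actin as loading control.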

[8] = molecular target: T1, Serine-protein kinase ATM/ATR (Homo sapiens) (UniProt Q13315+Q13535); test: Activation of ATM/ATR in human HCT116 cells assessed as increase in Chk2 phosphorylation at Thr68 at 7.5 to 30 uM after 24 hrs by Western blot analysis; assay type: cell-based; conditions: HCT-116; method in brief: as §2
HCT-116 [9] = test: Induction of cell cycle arrest in human HCT116 cells assessed as accumulation at G0/G1 phase at 15 uM after 48 hrs by propidium iodide staining-based flow cytometric analysis in presence of RNase A (reference value: 54.3%); assay type: functional
SW480 = test: Antiproliferative activity against human SW480 cells after 24 to 72 hrs by SRB assay; assay type: functional, cell-based
Method in brief: (§3)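 Cells grown in 96-well plates (RPMI 1640; MRC-5 in MEM, 10% FBS, antibiotics) with compound […]; fixed in 10% TCA 30 min at 4 °C, stained 0.4% SRB in 1% acetic acid 1 h, dye dissolved in 10 mM Tris pH 10.0, A515 read; viability as % of solvent control, IC50 by nonlinear regression; mean of three independent experiments.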

[10] = Upregulation of phosphorylated ATM expression in human HCT116 cells at 1 hr by Western blot analysis; assay type: functional, cell-based; conditions: HCT-116
[11] = molecular target: T1, Serine-protein kinase ATM/ATR (Homo sapiens); test: Activation of ATM/ATR in human HCT116 cells assessed as downregulation of cdc25C level after 24 hrs by Western blot analysis; assay type: cell-based; conditions: HCT-116; method in brief: as §2
HCT-116 [12] = test: Induction of cell cycle arrest in human HCT116 cells assessed as accumulation at G0/G1 phase at 7.5 uM after 48 hrs by propidium iodide staining-based flow cytometric analysis in presence of RNase A (reference value: 54.3%); assay type: functional
HCT-116 [13] = test: Induction of apoptosis in human HCT116 cells assessed as viable cells at 15 uM after 48 hrs by annexin V-FITC/propidium iodide staining-based flow cytometric analysis (reference value: 91.2%); assay type: functional; conditions: HCT-116, 48 h, read-out: Activity
HCT-116 [14] = test: Induction of apoptosis in human HCT116 cells assessed as viable cells at 30 uM after 48 hrs by annexin V-FITC/propidium iodide staining-based flow cytometric analysis (reference value: 91.2%); assay type: functional; conditions: HCT-116, 48 h, read-out: Activity
[15] = molecular target: Tumour suppressor p53/oncoprotein Mdm2 (Homo sapiens) (UniProt P04637+Q00987); test: Inhibition of MDM2/P53 protein interaction in human HCT116 cells assessed as stabilization of p53 at 7.5 to 30 uM after 24 hrs by western blot analysis; assay type: cell-based; conditions: HCT-116
Tumour suppressor p53/oncoprotein Mdm2 (Homo sapiens), sequence (P04637 whole entry, looked up): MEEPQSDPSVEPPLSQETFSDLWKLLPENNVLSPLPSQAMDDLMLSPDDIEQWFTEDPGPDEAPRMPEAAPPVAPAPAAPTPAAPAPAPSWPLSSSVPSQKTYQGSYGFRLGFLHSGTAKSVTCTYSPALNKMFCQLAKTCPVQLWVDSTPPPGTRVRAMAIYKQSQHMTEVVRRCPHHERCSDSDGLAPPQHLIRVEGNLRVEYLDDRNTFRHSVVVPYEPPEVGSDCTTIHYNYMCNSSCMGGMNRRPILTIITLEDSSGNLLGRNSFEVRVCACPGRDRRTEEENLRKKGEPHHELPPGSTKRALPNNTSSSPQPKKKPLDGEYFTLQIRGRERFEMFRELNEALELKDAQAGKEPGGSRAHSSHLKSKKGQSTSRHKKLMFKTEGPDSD
Tumour suppressor p53/oncoprotein Mdm2 (Homo sapiens), sequence (Q00987 whole entry, looked up): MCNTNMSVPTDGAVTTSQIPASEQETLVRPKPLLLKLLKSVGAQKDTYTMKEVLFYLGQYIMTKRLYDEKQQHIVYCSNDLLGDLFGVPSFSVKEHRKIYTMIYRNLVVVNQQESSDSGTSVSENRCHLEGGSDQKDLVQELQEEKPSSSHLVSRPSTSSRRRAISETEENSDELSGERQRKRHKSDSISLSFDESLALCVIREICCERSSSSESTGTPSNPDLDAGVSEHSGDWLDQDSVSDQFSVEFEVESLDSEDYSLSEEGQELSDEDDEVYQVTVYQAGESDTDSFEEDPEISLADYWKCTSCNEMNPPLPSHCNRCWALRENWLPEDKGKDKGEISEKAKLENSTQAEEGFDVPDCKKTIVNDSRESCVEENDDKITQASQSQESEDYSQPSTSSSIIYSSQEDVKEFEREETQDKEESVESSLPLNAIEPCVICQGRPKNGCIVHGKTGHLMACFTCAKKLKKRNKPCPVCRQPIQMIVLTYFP

Mus musculus [16] = test: Upregulation of p27 in human HCT116 cells xenografted in nude mouse at 5 to 10 mg/kg, ip administered 3 times per week measured on day 41 by H and E staining-based phase contrast microscopic analysis; assay type: functional, organism-based; conditions: HCT-116
Method in brief: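 Tumors excised from the xenograft study (ip 5 or 10 mg/kg three times weekly, day 41) were formalin-fixed and paraffin-embedded. Sections were probed with antibody, detected by LSAB/HRP, counterstained with H&E and photographed under an inverted phase-contrast microscope.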

[17] = molecular target: S-phase kinase-associated protein 1/2 (Homo sapiens) (UniProt Q13309+P63208); test: Inhibition of Skp2/Skp1 protein interaction in human HCT116 cells after 24 hrs by immunoprecipitation assay; assay type: cell-based; conditions: HCT-116
S-phase kinase-associated protein 1/2 (Homo sapiens), sequence (P63208 whole entry, looked up): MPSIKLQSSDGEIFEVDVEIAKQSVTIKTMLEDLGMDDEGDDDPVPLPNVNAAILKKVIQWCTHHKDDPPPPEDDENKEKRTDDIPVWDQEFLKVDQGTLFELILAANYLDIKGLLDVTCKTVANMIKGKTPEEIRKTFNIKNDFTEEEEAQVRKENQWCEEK
S-phase kinase-associated protein 1/2 (Homo sapiens), sequence (Q13309 whole entry, looked up): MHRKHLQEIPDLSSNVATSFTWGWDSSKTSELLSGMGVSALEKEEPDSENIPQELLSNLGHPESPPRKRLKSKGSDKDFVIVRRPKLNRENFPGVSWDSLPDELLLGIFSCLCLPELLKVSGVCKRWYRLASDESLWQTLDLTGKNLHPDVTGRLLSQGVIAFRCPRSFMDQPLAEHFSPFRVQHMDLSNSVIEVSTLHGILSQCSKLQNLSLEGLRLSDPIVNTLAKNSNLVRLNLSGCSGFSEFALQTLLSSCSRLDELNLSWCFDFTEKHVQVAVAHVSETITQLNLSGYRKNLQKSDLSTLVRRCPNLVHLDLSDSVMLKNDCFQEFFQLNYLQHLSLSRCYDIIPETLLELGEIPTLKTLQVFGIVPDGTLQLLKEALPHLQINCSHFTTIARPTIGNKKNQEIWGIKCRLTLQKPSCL
Method in brief: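 Protein measured by Bradford. Equal protein incubated with Protein G sepharose and the capture antibody (anti-p53, anti-Cul-1 or anti-Skp2) overnight at 4 °C. Bead eluates boiled in Laemmli/2-mercaptoethanol and analysed by Western blot.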

HCT-116 [18] = test: Induction of cell cycle arrest in human HCT116 cells assessed as accumulation at S phase at 7.5 uM after 24 hrs by propidium iodide staining-based flow cytometric analysis in presence of RNase A (reference value: 13.4%); assay type: functional
HCT-116 [19] = test: Induction of morphological change in human HCT116 cells assessed as appearance of rounded cells at 30 uM after 24 to 48 hrs by phase contrast microscopic analysis; assay type: functional, cell-based
Method in brief: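 HCT116 cells incubated with compound for 24 h, then viewed and photographed under phase-contrast microscopy; also examined at 48 h.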

HCT-116 [20] = test: Induction of apoptosis in human HCT116 cells assessed as cleaved caspase 3 level at 30 uM up to 24 hrs by Western blot analysis in presence of NAC; assay type: functional, cell-based
[21] = Antiproliferative activity against human HCT15 cells after 24 to 72 hrs by SRB assay; assay type: functional, cell-based; conditions: HCT-15; method in brief: as §3
HCT-116 [22] = test: Reduction in histone H3 Lys9 acetylation in human HCT116 cells at 7.5 to 30 uM after 24 hrs by Western blot analysis; assay type: functional, cell-based
[23] = Antiproliferative activity against human HCT116 cells assessed as cell viability after 72 hrs by SRB assay; assay type: functional, cell-based; conditions: HCT-116, 72 h
Method in brief: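 HCT116 cells in 96-well plates exposed 24, 48 or 72 h; TCA fixation, 0.4% SRB staining, dye solubilised in 10 mM Tris pH 10.0, absorbance at 515 nm; viability relative to solvent-treated control.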

**Q.** Which Activity (Mus musculus [1]) does the source give for `O=C/C=C/c1ccc2c(c1)O[C@@H](CO)[C@H](c1ccc(O)c(O)c1)O2` [AMERICANIN A] here?
**A.** Active

**Q.** And the IC50 [2]?
**A.** 8.3 µM

**Q.** And the IC50 [3]?
**A.** 7.8 µM

**Q.** And the Activity (HCT-116 [4])?
**A.** 11.1%

**Q.** What about the Activity (HCT-116 [5]) of the same molecule?
**A.** 3%

**Q.** And the inhibition in vivo at 10 mg/kg [6]?
**A.** 55.7%

**Q.** What about the Activity [7] of the same molecule?
**A.** Active

**Q.** What about the Activity [8] of the same molecule?
**A.** Dose-dependent effect

**Q.** And the Activity (HCT-116 [9])?
**A.** 23.4%

**Q.** What about the IC50 (SW480) of the same molecule?
**A.** 27.4 µM

**Q.** What about the Activity [10] of the same molecule?
**A.** Dose-dependent effect

**Q.** What about the Activity [11] of the same molecule?
**A.** Dose-dependent effect

**Q.** What about the Activity (HCT-116 [12]) of the same molecule?
**A.** 55.2%

**Q.** And the viability at 15 µM (HCT-116 [13])?
**A.** 76.3%

**Q.** And the viability at 30 µM (HCT-116 [14])?
**A.** 30.6%

**Q.** What about the inhibition [15] of the same molecule?
**A.** Active

**Q.** What about the Activity (Mus musculus [16]) of the same molecule?
**A.** Active

**Q.** And the inhibition [17]?
**A.** inactive

**Q.** And the Activity (HCT-116 [18])?
**A.** 15.6%

**Q.** And the Activity (HCT-116 [19])?
**A.** Active

**Q.** And the Activity (HCT-116 [20])?
**A.** inactive

**Q.** What about the IC50 [21] of the same molecule?
**A.** 12.5 µM

**Q.** And the Activity (HCT-116 [22])?
**A.** Active

**Q.** And the IC50 [23]?
**A.** 8.7 µM
